Test results from ChEMBL document CHEMBL3997782, “Methoxylated 2'-hydroxychalcones as antiparasitic hit compounds” (Eur J Med Chem, 2017).
pEC50: −log10 of the molar value.

System: Trypanosoma brucei brucei
Assay: Anti-parasitic activity against bloodstream form of Trypanosoma brucei brucei Lister 427 after 72 hrs by resazurin-based assay
Assay type: functional
Settings: Lister 427, 72 h
Method in brief: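 Bloodstream-form T. brucei, modified resazurin-based viability assay. EC50 is the arithmetic mean of at least two independent determinations, each run in triplicate.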

Question: With `COc1ccc2oc(-c3ccc(OC)c(OC)c3)c(O)c(=O)c2c1` as the molecule, how does the pEC50 read?
Answer: Its pEC50 is 5.69.

Question: With `COc1cccc(-c2oc3cc(OC)ccc3c(=O)c2O)c1` as the molecule, how does the pEC50 read?
Answer: The pEC50 was 5.94.

Question: With `COc1ccc(-c2oc3cc(OC)ccc3c(=O)c2O)cc1` as the molecule, how does the pEC50 read?
Answer: The pEC50 was 5.96.

Question: With `COc1ccc(-c2oc3ccc(OC)cc3c(=O)c2O)cc1` as the molecule, how does the pEC50 read?
Answer: The pEC50 was 4.70.

Question: With `COc1ccc2c(=O)c(O)c(-c3ccc(OC)c(OC)c3)oc2c1` as the molecule, how does the pEC50 read?
Answer: The pEC50 was 5.52.

Question: With `COc1cccc(-c2oc3ccc(OC)cc3c(=O)c2O)c1` as the molecule, how does the pEC50 read?
Answer: Its pEC50 is 5.84.

Question: With `COc1cccc(-c2oc3ccccc3c(=O)c2O)c1` as the molecule, how does the pEC50 read?
Answer: Its pEC50 is 5.63.

System: not listed separately
Assay: Selectivity index, ratio of CC50 for human THP1 cells to EC50 for anti-parasitic activity against bloodstream form of Trypanosoma brucei brucei Lister 427
Assay type: toxicity
Settings: THP-1 cells, read-out: Ratio CC50/EC50
Method in brief: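 SI = CC50 in PMA-differentiated THP-1 macrophages (MTT) divided by the antiparasitic EC50.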

Question: For `COc1ccc2oc(-c3ccc(OC)c(OC)c3)c(O)c(=O)c2c1`, which selectivity ratio is on record?
Answer: The selectivity ratio was 5.

Question: For `COc1cccc(-c2oc3cc(OC)ccc3c(=O)c2O)c1`, which selectivity ratio is on record?
Answer: The selectivity ratio was 8.

Question: Which selectivity ratio does the source give for `COc1ccc(-c2oc3cc(OC)ccc3c(=O)c2O)cc1` here?
Answer: Its selectivity ratio is 9.

Question: For `COc1ccc(-c2oc3ccc(OC)cc3c(=O)c2O)cc1`, which selectivity ratio is on record?
Answer: The selectivity ratio was 1.

Question: With `COc1ccc2c(=O)c(O)c(-c3ccc(OC)c(OC)c3)oc2c1` as the molecule, how does the selectivity ratio read?
Answer: The selectivity ratio was 8.

Question: For `COc1cccc(-c2oc3ccc(OC)cc3c(=O)c2O)c1`, which selectivity ratio is on record?
Answer: Its selectivity ratio is 10.

Question: For `COc1cccc(-c2oc3ccccc3c(=O)c2O)c1`, which selectivity ratio is on record?
Answer: Its selectivity ratio is 4.

System: Leishmania infantum
Assay: Anti-parasitic activity against Leishmania infantum amastigotes infected in human THP1 cells at 50 uM after 5 days by Giemsa staining based assay relative to control
Assay type: functional, cell-based
Settings: THP-1, 120 h
Method in brief: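 Intracellular L. infantum amastigotes in host cells, imaged by high-content automated imaging. Host cell number, infected cells and parasites per infected cell were counted. Infection Ratio = infected cells / total cells.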

Question: With `CCCCCCCCCCCCCCCCOP(=O)([O-])OCC[N+](C)(C)C` [MILTEFOSINE] as the molecule, how does the pEC50 read?
Answer: The pEC50 was 5.58.

System: not listed separately
Assay: Lipophilicity, log P of the compound
Assay type: physicochemical
Settings: octanol/water

Question: Which logP does the source give for `C=CC(C)(C)c1cc(/C=C/C(=O)c2ccc(O)cc2)c(OC)cc1O` [LICOAGROCHACONE A] here?
Answer: Its logP is 4.74.

System: Trypanosoma cruzi
Assay: Anti-parasitic activity against Trypanosoma cruzi Y promastigotes infected in HG39 cells at 10 uM by qPCR analysis relative to control
Assay type: functional, cell-based
Settings: in the assay text read “trypomastigotes” for “promastigotes”
Method in brief: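 Confluent HG39 cells (3 x 10^6 per well) infected at a 1:1 ratio with blood-derived T. cruzi Y strain trypomastigotes. Growth inhibition was read as parasite gDNA by TaqMan probe-based quantitative real-time PCR.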

Question: With `CC1CS(=O)(=O)CCN1/N=C/c1ccc([N+](=O)[O-])o1` (configuration not stated) [NIFURTIMOX] as the molecule, how does the pEC50 read?
Answer: Its pEC50 is 5.66.
